Experimental data from ChEMBL document CHEMBL3351566, “Blood schizontocidal and gametocytocidal activity of 3-hydroxy-N'-arylidenepropanehydrazonamides: a new class of antiplasmodial compounds” (J Med Chem, 2014).

Tests used:
[1] = test system: L6; assay: Cytotoxicity against rat L6 cells after 72 hrs by alamar blue assay; type: cell-based; details: L6, 72 h
[2] = test system: Plasmodium falciparum; assay: Antiplasmodial activity against Plasmodium falciparum 3D7 asexual blood stages after 3 days by HRP2 detection based ELISA method; type: functional, organism-based; details: 3D7, 72 h
How it was run: (§1)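 HRP2-based growth inhibition of P. falciparum asexual blood stages, 3D7 (chloroquine-sensitive) or Dd2 (multidrug-resistant). IC50 from 12 serial dilutions. Mean of at least two independent experiments, each run in duplicate.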

[3] = Selectivity index, ratio of IC50 for rat L6 cells to IC50 for Plasmodium falciparum 3D7 asexual blood stages; type: toxicity, cell-based; details: read-out: Ratio IC50
How it was run: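 Selectivity index calculated as L6 cytotoxicity IC50 divided by P. falciparum 3D7 IC50, using unrounded cytotoxicity values.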

[4] = test system: Plasmodium falciparum; assay: Antiplasmodial activity against Plasmodium falciparum Dd2 asexual blood stages after 3 days by HRP2 detection based ELISA method; type: functional, organism-based; details: Dd2, 72 h; how it was run: as §1
[5] = test system: Plasmodium falciparum; assay: Gametocytocidal activity against transgenic Plasmodium falciparum NF54-pfs16-GFP late stage gametocytes after 72 hrs by mitotracker red CM-H2XRos dye based confocal imaging assay; type: functional, organism-based; details: NF54, 72 h
How it was run: (§2)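 Late-stage gametocytes stained with MitoTracker Red, imaged, and scored by viable elongated MTR-positive morphology. % inhibition set relative to a puromycin 100% inhibition control. Compounds in 4% DMSO, top concentration 120 or 40 μM. IC50 from 21 serial dilutions. Mean of two independent experiments, each in duplicate.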

[6] = Plasma concentration in Plasmodium berghei infected mouse at 50 mg/kg, po dosed once daily for 4 days on 4, 24, 48 and 72 hrs post infection and measured 1 hr post dose by HPLC-MS/MS method; type: ADME, organism-based; set-up: dose 50 mg/kg, route oral
How it was run: (§3)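 P. berghei-infected mice (n = 3 per group) given oral doses in 70/30 Tween 80/ethanol diluted 10× with water, at 4, 24, 48 and 72 h postinfection. Plasma drug levels (ng/mL) measured at 1, 4 and 24 h after oral treatment.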

[7] = Plasma concentration in Plasmodium berghei infected mouse at 50 mg/kg, po dosed once daily for 4 days on 4, 24, 48 and 72 hrs post infection and measured 4 hrs post dose by HPLC-MS/MS method; type: ADME, organism-based; set-up: dose 50 mg/kg, route oral; how it was run: as §3
[8] = test system: Plasmodium berghei; assay: Antiplasmodial activity against Plasmodium berghei infected in mouse assessed as reduction in parasitemia level at 50 mg/kg, po dosed once daily for 4 days on 4, 24, 48 and 72 hrs post infection and measured on day 4; type: functional
How it was run: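 Peters 4-day test in P. berghei-infected mice, n = 3 per group. 50 mg/kg given orally once daily at 4, 24, 48 and 72 h postinfection. Dosed as a solution or suspension in 70/30 Tween 80/ethanol diluted 10× with water. Parasitemia read from blood taken on day 4 (96 h postinfection), expressed as % reduction versus an infected untreated control.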

[9] = Plasma concentration in Plasmodium berghei infected mouse at 50 mg/kg, po dosed once daily for 4 days on 4, 24, 48 and 72 hrs post infection and measured 24 hrs post dose by HPLC-MS/MS method; type: ADME, organism-based; set-up: dose 50 mg/kg, route oral; how it was run: as §3
[10] = test system: Plasmodium berghei; assay: Antiplasmodial activity against Plasmodium berghei infected in mouse assessed as […] in mouse survival at 50 mg/kg, po dosed once daily for 4 days on 4, 24, 48 and 72 hrs post infection and measured on day 4 (reference value: 4 days); type: functional
How it was run: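 Standard Peters 4-day test in P. berghei-infected mice (n = 3 per group), dosed orally at 4, 24, 48 and 72 h post-infection. Compound was dissolved or suspended in 70/30 Tween 80/ethanol and diluted 10× with water. Blood for parasitemia was taken on day 4 (96 h). Survival was given as mean days, with parasite-free at day 30 taken as cure. Untreated infected controls were euthanized on day 4.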

[11] = test system: Plasmodium falciparum; assay: Gametocytocidal activity against transgenic Plasmodium falciparum NF54-pfs16-GFP late stage gametocytes at 40 uM after 72 hrs by mitotracker red CM-H2XRos dye based confocal imaging assay; type: functional; details: NF54, 72 h; how it was run: as §2
[12] = test system: Mus musculus; assay: Toxicity in Plasmodium berghei infected mouse assessed as changes in physiological activities at 50 mg/kg, po dosed once daily for 4 days on 4, 24, 48 and 72 hrs post infection; type: organism-based; set-up: dose 50 mg/kg, route oral; details: in vivo
How it was run: (§4)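 P. berghei-infected mice (n = 3 per group) received four oral doses at 4, 24, 48 and 72 h post-infection. Vehicle was 70/30 Tween 80/ethanol diluted 10× with water. Mice were watched for acute toxicity signs: death, changes in general behaviour, and changes in physiological activities.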

[13] = test system: Mus musculus; assay: Toxicity in Plasmodium berghei infected mouse assessed as mouse mortality level at 50 mg/kg, po dosed once daily for 4 days on 4, 24, 48 and 72 hrs post infection; type: organism-based; set-up: dose 50 mg/kg, route oral; details: in vivo; how it was run: as §4
[14] = test system: Mus musculus; assay: Toxicity in Plasmodium berghei infected mouse assessed as changes in general behaviors at 50 mg/kg, po dosed once daily for 4 days on 4, 24, 48 and 72 hrs post infection; type: organism-based; set-up: dose 50 mg/kg, route oral; details: in vivo; how it was run: as §4
[15] = test system: Plasmodium falciparum; assay: Gametocytocidal activity against transgenic Plasmodium falciparum NF54-pfs16-GFP late stage gametocytes at 120 uM after 72 hrs by mitotracker red CM-H2XRos dye based confocal imaging assay; type: functional; details: NF54, 72 h; how it was run: as §2

| SMILES | IC50 [2] | IC50 [4] | IC50 [1] | selectivity ratio [3] | also measured |
| --- | --- | --- | --- | --- | --- |
| N/C(=N\N=C\c1ccccc1)C(O)c1cccc2ccccc12 (stereo not drawn) | 3000 nM | 3900 nM | 300 µM | 100 |  |
| N/C(=N\N=C\c1ccccc1)C(O)c1ccc2ccccc2c1 (stereo not drawn) | > 10000 nM | > 10000 nM |  |  |  |
| N/C(CC(O)c1cccc2ccccc12)=N\N=C\c1ccc(F)cc1 (stereo not drawn) | 60 nM | 200 nM | 19 µM | 321 | IC50 [5]: 780 nM; concentration at 1 h [6]: 316 ng/mL; concentration at 4 h [7]: 145 ng/mL; inhibition in vivo at 50 mg/kg [8]: 40%; concentration at 24 h [9]: < 5 ng/mL; MSD [10]: 6.7 days |
| CCC/C(=N\N=C(/N)CC(O)c1cccc2ccccc12)c1ccccc1 (stereo not drawn) | 240 nM | 610 nM | 29 µM | 120 |  |
| CCOc1cc(/C=N/N=C(\N)CC(O)c2ccc3ccccc3c2)ccc1O (stereo not drawn) | 1100 nM | 1300 nM | 78 µM | 71 |  |
| N/C(CC(O)c1ccc2ccccc2c1)=N\N=C\c1ccc(F)cc1F (stereo not drawn) | 4000 nM | > 10000 nM | 93 µM | 23 |  |
| N/C(CC(O)c1ccc2ccccc2c1)=N\N=C\c1ccc(Cl)c(Cl)c1 (stereo not drawn) | 1900 nM | 700 nM | 100 µM | 52 |  |
| N/C(CC(O)c1ccc2ccccc2c1)=N\N=C\c1cccnc1 (stereo not drawn) | > 10000 nM | > 10000 nM |  |  |  |
| N/C(CC(O)c1ccc2ccccc2c1)=N\N=C\c1ccco1 (stereo not drawn) | > 10000 nM | > 10000 nM |  |  |  |
| N/C(CC(O)c1cc2ccccc2c2ccccc12)=N\N=C\c1ccccc1 (stereo not drawn) | 16 nM | 28 nM | 6.1 µM | 383 | IC50 [5]: 180 nM |
| N/C(CC(O)c1cc2ccccc2c2ccccc12)=N\N=C\c1ccc(F)cc1 (stereo not drawn) | 8.3 nM | 11 nM | 16 µM | 1890 | IC50 [5]: 370 nM; concentration at 1 h [6]: 4690 ng/mL; Activity [12]: Non-toxic; Activity [13]: Non-toxic; Activity [14]: Non-toxic; concentration at 4 h [7]: 3100 ng/mL; inhibition in vivo at 50 mg/kg [8]: 99.6%; concentration at 24 h [9]: 86.1 ng/mL; MSD [10]: 10 days |
| O[C@@H](c1cc(C(F)(F)F)nc2c(C(F)(F)F)cccc12)[C@H]1CCCCN1 (relative stereo) [(S,R)-MEFLOQUINE] |  |  | 4.5 µM |  | IC50 [5]: 100 nM |
| C[C@H]1[C@H](OC(=O)CCC(=O)O)O[C@@H]2O[C@@]3(C)CC[C@H]4[C@H](C)CC[C@@H]1[C@@]24OO3 [ARTESUNATE] |  | 2 nM | 24 µM |  | IC50 [5]: 44 nM |
| CCN(CC)CCCC(C)Nc1ccnc2cc(Cl)ccc12 (stereo not drawn) [CHLOROQUINE] |  |  | 78 µM |  | inhibition at 120 µM [15]: 44% |
| COc1cc([C@@H]2c3cc4c(cc3[C@H](O)[C@H]3COC(=O)[C@H]23)OCO4)cc(OC)c1OC [PODOFILOX] | 9200 nM | 8300 nM | 0.0097 µM | 0.0016 |  |

Now from value to molecule, other results behind:

| IC50 [2] | IC50 [4] | SMILES | IC50 [1] | selectivity ratio [3] | also measured |
| --- | --- | --- | --- | --- | --- |
| 100 nM | 240 nM | N/C(CC(O)c1cccc2ccccc12)=N\N=C\c1ccccc1 (stereo not drawn) | 17 µM | 170 |  |
| 190 nM | 62 nM | Cc1ccc(/C=N/N=C(\N)CC(O)c2cccc3ccccc23)cc1 (stereo not drawn) | 6.8 µM | 36 |  |
| 110 nM | 300 nM | N/C(CC(O)c1cccc2ccccc12)=N\N=C\c1ccc(C(F)(F)F)cc1 (stereo not drawn) | 26 µM | 234 |  |
| 83 nM | 210 nM | COc1ccc(/C=N/N=C(\N)CC(O)c2cccc3ccccc23)cc1 (stereo not drawn) | 6.3 µM | 76 |  |
| 250 nM | 450 nM | CCOc1cc(/C=N/N=C(\N)CC(O)c2cccc3ccccc23)ccc1O (stereo not drawn) | 4.2 µM | 17 |  |
| 91 nM | 94 nM | N/C(CC(O)c1cccc2ccccc12)=N\N=C\c1cccc(Br)c1 (stereo not drawn) | 3.9 µM | 43 |  |
| 190 nM | 190 nM | N/C(CC(O)c1cccc2ccccc12)=N\N=C\c1ccc(F)cc1F (stereo not drawn) | 4.2 µM | 22 |  |
| 180 nM | 550 nM | N/C(CC(O)c1cccc2ccccc12)=N\N=C\c1ccc(F)c(F)c1 (stereo not drawn) | 17 µM | 95 |  |
| 250 nM | 190 nM | N/C(CC(O)c1cccc2ccccc12)=N\N=C\c1ccc(Cl)c(Cl)c1 (stereo not drawn) | 16 µM | 63 |  |
| 2700 nM | 1100 nM | N/C(CC(O)c1cccc2ccccc12)=N\N=C\c1cccnc1 (stereo not drawn) | 22 µM | 8 |  |
| 510 nM | 380 nM | N/C(CC(O)c1cccc2ccccc12)=N\N=C\c1ccco1 (stereo not drawn) | 145 µM | 284 |  |
| 400 nM | 740 nM | C/C(=N\N=C(/N)CC(O)c1cccc2ccccc12)c1ccc(F)cc1 (stereo not drawn) | 34 µM | 86 |  |
| 540 nM | 380 nM | Cc1ccc(/C=N/N=C(\N)CC(O)c2ccc3ccccc3c2)cc1 (stereo not drawn) | 103 µM | 190 |  |
| > 10000 nM | > 10000 nM | N/C(CC(O)c1ccc2ccccc2c1)=N\N=C\c1ccc(C(F)(F)F)cc1 (stereo not drawn) |  |  |  |
| 380 nM | 620 nM | COc1ccc(/C=N/N=C(\N)CC(O)c2ccc3ccccc3c2)cc1 (stereo not drawn) | 69 µM | 182 |  |
| 2000 nM | 2500 nM | N/C(CC(O)c1ccc2ccccc2c1)=N\N=C\c1ccc(F)cc1 (stereo not drawn) | > 298 µM | > 149 | inhibition at 40 µM [11]: 25% |
